MrgX1 antagonist: antagonists of human MrgX1 receptor | MRGX1-HEK293 calcium flux, Fluo-4, BAM8-22 antagonism; hits give low values | actives 1.3% (n = 310,000) | Q96LB2 | B-score at 10 µM;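 active means calcium-response B-score plate-corrected more than 3 library SD below zero, starting fluorescence within 5 deviations, no agonist response on first addition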;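 further: peak minus trough fluorescence over baseline after final BAM8-22 challenge near maximal dose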
Target sequence (Q96LB2 whole entry, looked up): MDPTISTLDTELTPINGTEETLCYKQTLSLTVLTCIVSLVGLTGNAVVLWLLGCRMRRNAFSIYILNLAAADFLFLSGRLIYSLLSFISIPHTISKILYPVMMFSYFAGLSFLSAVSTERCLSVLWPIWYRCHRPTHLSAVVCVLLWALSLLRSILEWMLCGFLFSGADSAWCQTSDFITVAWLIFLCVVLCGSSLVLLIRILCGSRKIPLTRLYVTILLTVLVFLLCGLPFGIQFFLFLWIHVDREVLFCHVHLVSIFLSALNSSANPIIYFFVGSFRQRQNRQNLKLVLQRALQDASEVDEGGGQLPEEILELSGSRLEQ
RGS4 inh: inhibitors of human RGS4. P49798. HEK293 M3R/RGS4 inducible, Fluo-4 calcium flux; hits give high values; triggered by carbachol at its EC20. B-score at 10 µM. actives 0.45% (n = 310,000);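 active means B-score, a plate-corrected calcium signal, over three deviations above library mean, with baseline fluorescence within five deviations of library mean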;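 further: RGS4 expression induced by doxycycline in cells with stable M3 receptor; B-score is computed from the integrated fluorescence ratio over baseline after carbachol; higher B-score means a larger calcium signal and so more RGS4 inhibition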
Target sequence (P49798 whole entry, looked up): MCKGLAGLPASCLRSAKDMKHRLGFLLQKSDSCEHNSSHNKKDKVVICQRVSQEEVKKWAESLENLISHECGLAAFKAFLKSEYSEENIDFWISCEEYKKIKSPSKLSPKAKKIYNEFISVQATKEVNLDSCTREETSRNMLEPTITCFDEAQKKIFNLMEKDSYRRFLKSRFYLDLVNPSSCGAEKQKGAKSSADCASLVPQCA
RGS4 act: RGS4 potentiation or activation; B-score at 10 µM; actives 0.92% (n = 310,000); HEK293 M3R/inducible RGS4, carbachol calcium flux Fluo4; hits give low values;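 active means B-score of the integrated calcium signal more than 4 SD below the library mean, with starting fluorescence not abnormally high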;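 further: negative B-score means reduced calcium response which marks RGS4 activation or potentiation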
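Material: M3R-expressing HEK293 line, RGS4 induced by doxycycline | Schedule: Overnight RGS4 induction, 30 min dye load 37 °C, 20 min compound RT | Measured by: Fluo4 fluorescence kinetic imaging of calcium | Read-out: Integrated calcium ratio converted to B score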
MrgX1 PAM: human MrgX1 positive allosteric modulation, primary screen; Q96LB2; MrgX1-HEK293, Fluo-4 calcium flux, FDSS; hits give high values; B-score at 10 µM; actives 0.63% (n = 310,000); AID 588675;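 active means plate-corrected calcium response at least 3 library SD above typical, normal starting fluorescence, not activating the receptor alone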;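 further: compound read alongside a low EC10 to EC30 dose of BAM8-22 agonist; peak minus trough fluorescence over baseline measured at the second addition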
MrgX1 agonist: human MrgX1 receptor agonism, primary screen; Q96LB2; AID 588627; MrgX1-HEK293 cells, Fluo-4 calcium fluorescence, agonist mode; hits give high values; B-score at 10 µM; actives 0.44% (n = 310,000);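 active means calcium response B-score plate-corrected fluorescence ratio at least 3 library SD, with starting fluorescence B-score inside 5 SD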
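System – MrgX1-expressing HEK293 cells · Incubation – cells plated overnight, dye loaded 0.5 h 37 °C, 0.5 h room temperature · Technique – kinetic Fluo-4 NW fluorescence of intracellular calcium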
Active calls of the source: *; i = inactive. Only some compounds are listed: those with a hit (about 3.5% of all), similar ones and a draw of the others.

SMILES | MrgX1 antagonist | RGS4 inh | RGS4 act | MrgX1 PAM | MrgX1 agonist
CNC(=O)c1ccc(-c2sc3nc(N4CCOCC4)c4c(c3c2N)CCCC4)o1 | i | i | i | 12.1* | i
C/C(=N\NC(=S)NCCc1ccccc1)c1ccc(Cl)cc1Cl | i | i | -9.09* | i | i
Cc1[nH]c(=O)nc(SCc2cccc(Cl)c2)c1C#N | i | i | i | i | i
Cc1ccc(C(=O)NNC(=S)NC(=O)c2ccccc2)cc1 | i | i | i | i | 139*
C/C(CC(C)(C)C1CCCCC1)=N\NC(N)=S | -8.71* | i | i | i | i
Clc1ccc(-c2cc(CN3CCOCC3)no2)cc1 | i | i | i | i | i
CC1CCC(NC(=O)C2CC(=O)N(c3ccc(Cl)cc3)C2)CC1 (configuration not stated) | i | i | i | i | i
O=[N+]([O-])c1ccc(-c2ccc(/C=N/Nc3nc(N4CCCC4)nc(N4CCCC4)n3)o2)cc1 | i | i | i | i | 34.2*
Cc1cc(C)n(CC(=O)N2CCCC(N3CCN(c4ccc(F)cc4)CC3)C2)n1 (configuration not stated) | i | i | i | i | i
O=C(O)Cn1cc(/C=C/[N+](=O)[O-])c2ccccc21 | i | i | i | i | i
O=C(c1ccncc1)N1N=C(C2CCCCC2)CC1(O)C(F)(F)F (configuration not stated) | i | i | -7.41* | i | i
Cc1cc(Cl)c(S(=O)(=O)N/N=C/c2ccc3c(c2)OCO3)c(Cl)c1 | i | i | -8.21* | i | i
CC(=O)c1ccc(N=C2C(=O)Nc3ccccc32)cc1 | i | i | i | i | 29.2*
CCc1ccc(OCC(=O)NNC(=S)NC(=O)C2CCCCC2)c(Br)c1 | -8.94* | i | i | i | i
O=C(COC(=O)/C=C/c1ccccc1)NCC1CCCO1 (configuration not stated) | i | i | i | 9.84* | i
Cc1cccc(NC(=O)CCCCC(=O)Nc2cccc(C)c2)c1 | i | i | i | i | i
COc1ccc(Cl)cc1/C=C(\C#N)C(N)=O | i | i | i | i | 29.7*
O=C(Nc1cccc(/C=C/c2ccccn2)c1)c1ccc(-n2cncn2)c([N+](=O)[O-])c1 | i | i | -7.72* | i | i
C=CCNC(=S)NNC(=O)c1ccc(OCCC)cc1 | i | i | i | i | i
Cc1cc(C)cc(NC(=S)N2CCN(S(C)(=O)=O)CC2)c1 | i | i | i | i | i
S=C(NCc1ccc(Cl)cc1)Nc1ccncc1 | i | i | i | i | i
Cc1ccc2c(c1)C(O)(c1c(C)[nH]c3ccccc13)C(=O)N2 (configuration not stated) | i | 6.31* | i | i | i
Cc1c(CCOC(=O)CC23CC4CC(CC(C4)C2)C3)sc[n+]1Cc1ccccc1 | i | i | -7.66* | i | i
COc1ccc(/C=c2\sc3nc(=O)c(C)nn3c2=O)c(OC)c1 | i | i | i | i | 27.1*
Cc1ccccc1CS(=O)(=O)c1nnc([C@H](CC(C)C)NC(=O)OC(C)(C)C)o1 | i | i | i | i | 33.2*
SMILES | MrgX1 antagonist | RGS4 inh | RGS4 act | MrgX1 PAM | MrgX1 agonist
COc1ccccc1/C=C/C(=O)N1CCOCC1 | i | i | -7.78* | i | i
CN(C)/C=C1/N=C(c2ccccc2)OC1=O | i | i | i | i | i
CC(C)C[C@H](NC(=O)N1c2ccccc2NC(=O)[C@@H]1C(C)C)C(=O)N1CCC[C@@H]1C(=O)O | i | i | i | i | i
CCN(CC(=O)Nc1c(F)cccc1F)C(=O)/C=C/c1ccc2c(c1)OCO2 | i | i | i | i | i
Cc1onc(-c2ccccc2)c1C(=O)NC(=S)NNC(=O)c1ccco1 | i | i | i | i | 60*
O=C(NCc1ccncc1)c1cc(S(=O)(=O)N2CCOCC2)c(Cl)cc1Cl | i | i | i | i | i
O=C1/C(=C/c2ccc(O)cc2)COc2ccccc21 | i | i | i | i | i
COc1cnn(-c2ccc(C)cc2)c(=O)c1SCc1ccccc1 | i | i | i | i | 30.3*
CC1CCCCN1CC(=O)Nc1ccc(N2CCCCCC2)cc1 (configuration not stated) | i | i | i | i | i
Cc1cc(C)cc(OCC(=O)NNC(=S)NC(=O)C2CC2)c1 | i | i | i | i | 32.1*
O=C(O)C(c1ccccc1)N1CCCCC1 (configuration not stated) | -4.74* | i | i | i | i
Cn1c(SCC(=O)N2CCCc3ccccc32)nnc1-c1c[nH]c2ccccc12 | i | i | i | i | i
CC(C)c1ccc2c(c1)CCC1C(C)(CN)CCCC21C (configuration not stated) | i | i | i | i | 45.8*
Cc1cc(C)c2nc(N3CCC(C(=O)NCCCN4CCCCC4)CC3)sc2c1 | i | i | -7.9* | i | i
CC(C)(C)c1ccc(C(=O)NCC(=O)N2CCC3(CC2)NCCc2[nH]cnc23)cc1 | i | i | i | i | i
COn1c(-c2ccccc2)c(C=O)c2ccccc21 | i | i | i | 18.8* | i
CC(C)OC(=O)CSc1nnc(-c2ccc(C(C)(C)C)cc2)n1N | i | i | i | i | i
CCOc1cc(C(=O)NCc2ccccc2)ccc1OCC(=O)N1CCOCC1 | i | i | i | i | i
O=C(O)COc1ccccc1/C=N/NC(=O)CSc1nnc(SCc2ccccc2)s1 | i | i | i | i | i
O=C(CN1C(=O)/C(=C/c2ccccc2)SC1=S)N1CCN(CCc2ccccn2)CC1 | i | i | i | i | i
O=C1NC(=Nc2ccc(Cl)cc2)/C(=C/c2ccco2)S1 | i | i | i | i | i
CN(C)c1ccc(-c2n(C)c3ccccc3[n+]2C)cc1 | -8.75* | i | i | i | i
Cc1cc(Br)ccc1NC(=O)CN(C)C(=O)c1cc(S(=O)(=O)N(C)C)ccc1N1CCCC1 | i | i | i | i | i
Cc1ccc(NC(=O)NCC2CC2(Cl)Cl)cc1 (configuration not stated) | i | i | i | i | i
O=C1Nc2ccccc2N(O)N1c1ccc(Cl)cc1 | i | i | i | i | i
